Reference: ChEMBL document CHEMBL1821621, “Isolation and biological evaluation of jatrophane diterpenoids from Euphorbia dendroides” (J Nat Prod, 2011)

Experiments:
[1] = target: T1, ATP-dependent translocase ABCB1 (Homo sapiens, UniProt P08183); assay: Reversal of MDR1-mediated paclitaxel resistance in multidrug resistant human NCI-H460 cells assessed as combination index at 5 uM after 72 hrs by SRB assay; assay type: cell-based; settings: nci-h460, 72 h
Procedure, shortened: (§1)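 Resistant NCI-H460/R cells received 1, 2.5 or 5 μM compound simultaneously with 0.0055 μM paclitaxel for 72 h. Growth was read by SRB assay. Relative reversion = IC50 of paclitaxel / IC50 of the combination. Interaction was scored by the combination index method (median effect, multiple drug effect equation).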

[2] = target: T1, ATP-dependent translocase ABCB1; assay: Reversal of MDR1-mediated paclitaxel resistance in multidrug resistant human NCI-H460 cells assessed as combination index at 1 uM after 72 hrs by SRB assay; assay type: cell-based; settings: nci-h460, 72 h; procedure, shortened: as §1
[3] = target: T1, ATP-dependent translocase ABCB1; assay: Reversal of MDR1-mediated paclitaxel resistance in multidrug resistant human NCI-H460 cells assessed as combination index at 2.5 uM after 72 hrs by SRB assay; assay type: cell-based; settings: nci-h460, 72 h; procedure, shortened: as §1
[4] = target: T1, ATP-dependent translocase ABCB1; assay: Reversal of MDR1-mediated doxorubicin resistance in multidrug resistant human NCI-H460 cells assessed as combination index at 5 uM after 72 hrs by SRB assay; settings: nci-h460, 72 h
[5] = Anticancer activity against human U87MG cells after 72 hrs by SRB assay; assay type: functional, cell-based, U-87MG ATCC; settings: U-87 MG
Procedure, shortened: (§2)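 Cells were seeded in 96-well plates and left overnight: NCI-H460 and DLD-1 at 2000 cells/well, U-87 MG and NCI-H460/R at 4000 cells/well. NCI-H460/R was selected from NCI-H460 and kept in 100 nM doxorubicin. Compound exposure lasted 72 h. Cellular protein was stained with sulforhodamine B, and IC50 was obtained by linear regression.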

NCI-H460 [6] = assay: Anticancer activity against multidrug resistant human NCI-H460 cells after 72 hrs by SRB assay; assay type: functional, cell-based; settings: NCI-H460, 72 h; procedure, shortened: as §2
DLD-1 = assay: Anticancer activity against human DLD1 cells after 72 hrs by SRB assay; assay type: functional, cell-based; settings: DLD-1, 72 h; procedure, shortened: as §2
NCI-H460 [7] = assay: Anticancer activity against human NCI-H460 cells after 72 hrs by SRB assay; assay type: functional, cell-based; settings: NCI-H460, 72 h; procedure, shortened: as §2
[8] = target: T1, ATP-dependent translocase ABCB1; assay: Reversal of MDR1-mediated paclitaxel resistance in human NCI-H460 cells assessed as ratio of compound IC50 to IC50 of paclitaxel at 2.5 uM after 72 hrs by SRB assay; assay type: cell-based; settings: nci-h460, 72 h
Procedure, shortened: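 Growth was read by SRB assay. Relative reversion = IC50 of paclitaxel / IC50 of the combination. Interaction was scored by the combination index method (median effect, multiple drug effect equation).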

[9] = target: T1, ATP-dependent translocase ABCB1; assay: Reversal of MDR1-mediated paclitaxel resistance in multidrug resistant human NCI-H460 cells assessed as Rho123 accumulation at 5 uM after 30 mins by FACScalibur flow cytometry relative to control; assay type: cell-based; settings: nci-h460, 0.5 h
Procedure, shortened: (§3)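 NCI-H460/R cells were grown to 80% confluence, trypsinized and resuspended in medium containing Rho123. They were treated with compound at 5 or 20 μM for 30 min at 37 °C in 5% CO2, and Rho123 fluorescence (FL2-H) was read by flow cytometry. FAR = FL2-H of treated MDR cells / FL2-H of untreated MDR control.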

[10] = target: T1, ATP-dependent translocase ABCB1; assay: Reversal of MDR1-mediated paclitaxel resistance in multidrug resistant human NCI-H460 cells assessed as Rho123 accumulation at 20 uM after 30 mins by FACScalibur flow cytometry relative to control; assay type: cell-based; settings: nci-h460, 0.5 h; procedure, shortened: as §3
[11] = target: T1, ATP-dependent translocase ABCB1; assay: Reversal of MDR1-mediated paclitaxel resistance in human NCI-H460 cells assessed as ratio of compound IC50 to IC50 of paclitaxel at 1 uM after 72 hrs by SRB assay; assay type: cell-based; settings: nci-h460, 72 h; procedure, shortened: as §1
[12] = target: T1, ATP-dependent translocase ABCB1; assay: Reversal of MDR1-mediated doxorubicin resistance in human NCI-H460 cells assessed as ratio of compound IC50 to IC50 of paclitaxel at 5 uM after 72 hrs by SRB assay; assay type: cell-based; settings: nci-h460, 72 h, in the assay text read “IC50 of doxorubicin” for “IC50 of paclitaxel”
Procedure, shortened: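 NCI-H460/R cells received 5 μM compound simultaneously with 0.055 μM doxorubicin for 72 h, read by SRB. Relative reversion = IC50 of doxorubicin alone / IC50 of the combination. Values are the mean ± standard deviation of five independent experiments, with IC50 by linear regression.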

T1 sequence (P08183 whole entry): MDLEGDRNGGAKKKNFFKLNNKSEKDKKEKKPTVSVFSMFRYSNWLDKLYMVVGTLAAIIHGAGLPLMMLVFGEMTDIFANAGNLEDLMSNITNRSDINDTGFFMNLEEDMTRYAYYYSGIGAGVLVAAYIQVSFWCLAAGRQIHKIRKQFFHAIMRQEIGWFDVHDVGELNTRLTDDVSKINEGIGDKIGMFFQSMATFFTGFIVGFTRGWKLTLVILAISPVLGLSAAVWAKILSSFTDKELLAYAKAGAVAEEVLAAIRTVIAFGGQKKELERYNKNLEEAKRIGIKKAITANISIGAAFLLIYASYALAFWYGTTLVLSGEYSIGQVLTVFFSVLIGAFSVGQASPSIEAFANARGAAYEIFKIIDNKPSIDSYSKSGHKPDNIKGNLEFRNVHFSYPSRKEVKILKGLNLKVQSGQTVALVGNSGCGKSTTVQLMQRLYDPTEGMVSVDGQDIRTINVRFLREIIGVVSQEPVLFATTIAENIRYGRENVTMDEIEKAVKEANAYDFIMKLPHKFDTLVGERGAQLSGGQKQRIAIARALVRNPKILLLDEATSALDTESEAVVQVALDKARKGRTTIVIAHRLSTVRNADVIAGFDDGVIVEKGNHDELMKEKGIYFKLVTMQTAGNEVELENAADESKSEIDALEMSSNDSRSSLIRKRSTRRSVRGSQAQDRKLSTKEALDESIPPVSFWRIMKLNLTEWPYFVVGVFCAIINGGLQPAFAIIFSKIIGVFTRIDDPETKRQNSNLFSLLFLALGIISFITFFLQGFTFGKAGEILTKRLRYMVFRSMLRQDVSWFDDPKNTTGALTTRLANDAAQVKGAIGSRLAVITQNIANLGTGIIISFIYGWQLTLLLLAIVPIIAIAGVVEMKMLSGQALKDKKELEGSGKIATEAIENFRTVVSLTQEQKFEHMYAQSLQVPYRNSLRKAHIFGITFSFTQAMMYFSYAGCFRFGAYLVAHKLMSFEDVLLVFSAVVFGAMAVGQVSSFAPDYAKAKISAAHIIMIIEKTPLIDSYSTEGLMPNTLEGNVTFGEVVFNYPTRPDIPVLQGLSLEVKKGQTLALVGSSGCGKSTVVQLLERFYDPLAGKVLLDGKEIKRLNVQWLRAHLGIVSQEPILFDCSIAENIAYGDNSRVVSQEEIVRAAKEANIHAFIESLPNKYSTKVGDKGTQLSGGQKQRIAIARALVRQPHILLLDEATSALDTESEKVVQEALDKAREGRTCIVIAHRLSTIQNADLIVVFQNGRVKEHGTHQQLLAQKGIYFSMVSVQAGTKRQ

fractional inhibitory concentration index (FICI) [1] | fractional inhibitory concentration index (FICI) [2] | fractional inhibitory concentration index (FICI) [3] | fractional inhibitory concentration index (FICI) [4] | IC50 (NCI-H460 [6]) [µM] | IC50 (DLD-1) [µM] | IC50 (NCI-H460 [7]) [µM] | Ratio [9] | Ratio [10] | Structure (SMILES) | IC30 [5] [µM] | IC50 [5] [µM] | IC30 (NCI-H460 [6]) [µM] | IC30 (DLD-1) [µM] | IC30 (NCI-H460 [7]) [µM] | Ratio IC50 [8] | Ratio IC50 [11] | Ratio IC50 [12]
< 0.5 | < 1 | < 0.5 | < 0.5 |  |  |  |  |  | COc1ccc(CCN(C)CCCC(C#N)(c2ccc(OC)c(OC)c2)C(C)C)cc1OC (stereo not drawn) |  |  |  |  |  |  |  | 
< 0.5 | < 0.5 | < 1 | < 0.5 | 44.8 | 59.3 | 46.6 | 2.1 | 3.2 | C=C1[C@@H](OC(=O)C(C)C)[C@@H](OC(C)=O)[C@@H](OC(=O)c2cccnc2)C(C)(C)/C=C/[C@@H](C)C(=O)[C@@]2(O)C[C@H](C)[C@H](OC(=O)CC)[C@@H]2[C@H]1OC(C)=O [EUPHODENDROPHANE A] | 74.7 | 155 | 26.6 | 7.3 | 31 | 19 | 3 | 19
< 0.5 | < 1 | < 1 | < 0.5 | 17.2 | 22.1 | 16.2 | 1.9 | 3 | C=C1[C@@H](OC(=O)C(C)C)[C@@H](OC(C)=O)[C@@H](OC(=O)c2cccnc2)C(C)(C)/C=C/[C@@H](C)C(=O)[C@@]2(O)C[C@H](C)[C@H](OC(=O)C(C)C)[C@@H]2[C@H]1OC(C)=O [EUPHODENDROPHANE B] | 6.8 | 108 | 3.9 | 4.8 | 6.1 | 25 | 11 | 28
 |  |  |  | 30.1 | 42.7 | 21.3 |  |  | C=C1[C@@H](OC(C)=O)[C@@H](OC(=O)c2ccccc2)[C@@H](OC(C)=O)C(C)(C)/C=C/[C@@H](C)C(=O)[C@@]2(O)C[C@H](C)[C@H](OC(=O)C(C)C)[C@@H]2[C@H]1OC(C)=O [EUPHODENDROPHANE D] | 10.4 | 52.6 | 14.6 | 14.2 | 11.7 |  |  | 
 |  |  |  | 49.8 | 37.9 | 21.9 |  |  | C=C1[C@@H](OC(=O)C(C)C)[C@@H](OC(=O)c2ccccc2)[C@@H](OC(C)=O)C(C)(C)/C=C/[C@@H](C)C(=O)[C@@]2(O)C[C@H](C)[C@H](OC(=O)CC)[C@@H]2[C@H]1OC(C)=O [EUPHODENDROPHANE E] | 14.1 | 73.1 | 15.2 | 13.7 | 8.3 |  |  | 
 |  |  |  | 90.8 | 75.3 | 14.8 |  |  | CC(=O)OC/C1=C/[C@H]2[C@@H](OC(C)=O)[C@](C)(OC(C)=O)C[C@]2(OC(C)=O)C(=O)[C@H](C)/C=C/C(C)(C)[C@H](OC(=O)c2cccnc2)[C@H](OC(C)=O)[C@@H]1OC(=O)C(C)C [EUPHODENDROPHANE F] | 27.3 | 65.5 | 51.9 | 38.8 | 4.8 |  |  | 
 |  |  |  | 2.08 | 0.039 | 0.0094 |  |  | CC(=O)O[C@H]1C(=O)[C@@]2(C)[C@H]([C@H](OC(=O)c3ccccc3)[C@]3(O)C[C@H](OC(=O)[C@H](O)[C@@H](NC(=O)c4ccccc4)c4ccccc4)C(C)=C1C3(C)C)[C@]1(OC(C)=O)CO[C@@H]1C[C@@H]2O [PACLITAXEL] | 0.049 | 0.09 | 0.44 | 0.023 | 0.0036 |  |  | 

Structure (SMILES) | fractional inhibitory concentration index (FICI) [1] | fractional inhibitory concentration index (FICI) [2] | fractional inhibitory concentration index (FICI) [3] | fractional inhibitory concentration index (FICI) [4] | IC50 (NCI-H460 [6]) [µM] | IC50 (DLD-1) [µM] | IC50 (NCI-H460 [7]) [µM] | Ratio [9] | Ratio [10] | IC30 [5] [µM] | IC50 [5] [µM] | IC30 (NCI-H460 [6]) [µM] | IC30 (DLD-1) [µM] | IC30 (NCI-H460 [7]) [µM] | Ratio IC50 [8] | Ratio IC50 [11] | Ratio IC50 [12]
CC1=C[C@@H]2[C@H](C1=O)[C@H](O)C(C)=C[C@H]1[C@@H]3C(C)(C)[C@]3(OC(=O)C(C)C)[C@H](OC(=O)c3ccccc3)[C@@H](C)[C@]21O [EUPHODENDRIANE A] |  |  |  |  | 26 | 27.4 | 14.3 |  |  | 33.2 | 60.1 | 15.7 | 13.3 | 7 |  |  | 
